Screening results deposited in PubChem BioAssay by Broad Institute.
Many of the other results were omitted from the sample, so hits are more common in it than they were.
T cruzi growth-1: inhibitors of T. cruzi proliferation; T. cruzi beta-gal in NIH3T3, GalScreen luminescence, 90 h; inhibition, % at 8.34 µM; actives 5.9% (n = 77,000); AID 624255;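 active = mean inhibition above about 93%, with at least 55% of replicates each passing it, limit read from the data, passing the limit was not always enough; inconclusive = only one of those two conditions holds; inactive = neither condition holds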
KDM4C inh: inhibitors of human demethylase GASC-1 KDM4C. actives 0.15% (n = 96,000). GST-KDM4C 2-372, H3K9me3 peptide, LANCE TR-FRET. Q9H3R0. AID 720574. inhibition, % at 12.5 µM;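 active = mean replicate inhibition above about 25%, with at least 55% of replicates also reaching it, limit read from the data, passing the limit was not always enough; inconclusive = only one of those two conditions met; inactive = neither condition met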
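material = GST-tagged GASC-1 (JMJD2C) catalytic fragment, aa 2-372 | amount = enzyme final amount 10 nM | medium = HEPES buffer, pH 7.5, plus ascorbate | also added = H3K9me3 peptide substrate, Fe(II), 2-oxoglutarate | dosing = single dose | times = 30 min demethylation and 1 h detection at room temperature | detection = LANCE TR-FRET | read-out basis = Fall in 671/618 emission ratio as inhibition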
IDH1 R132H inh: IDH1 R132H (human) inhibition | AID 624101 | IDH1 R132H reductase, diaphorase/resazurin fluorescence, 60 min | O75874 | actives 0.18% (n = 70,000) | inhibition, % at 10 µM; in the data active = inhibition above about 34%; inconclusive = no clear call, values can overlap the other calls; inactive = below about 11%;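 also: 0% = DMSO and 100% = no enzyme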
Target sequence (O75874 whole entry R132H): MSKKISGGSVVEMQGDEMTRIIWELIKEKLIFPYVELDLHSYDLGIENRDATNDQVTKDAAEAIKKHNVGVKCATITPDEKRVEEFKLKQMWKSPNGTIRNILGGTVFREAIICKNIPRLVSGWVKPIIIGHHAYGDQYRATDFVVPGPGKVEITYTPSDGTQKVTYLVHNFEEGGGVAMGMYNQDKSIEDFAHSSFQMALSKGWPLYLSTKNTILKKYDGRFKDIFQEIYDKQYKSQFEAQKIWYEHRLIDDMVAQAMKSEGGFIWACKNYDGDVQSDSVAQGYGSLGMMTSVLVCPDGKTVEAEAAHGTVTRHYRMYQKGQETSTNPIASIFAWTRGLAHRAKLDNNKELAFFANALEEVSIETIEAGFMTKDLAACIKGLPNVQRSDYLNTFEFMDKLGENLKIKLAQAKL
T cruzi growth-2: inhibitors of T. cruzi proliferation; shares compounds with T cruzi growth-1; T. cruzi beta-gal in NIH3T3, GalScreen luminescence, 90 h; inhibition, % at 8.35 µM; actives 72% (n = 5,600); AID 651739;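 active = mean replicate inhibition above about 95% and at least 55% of replicates individually reaching it, limit read from the data; inconclusive = only one of the two criteria is met; inactive = neither criterion is met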
T cruzi growth-3: inhibitors of T. cruzi proliferation. shares compounds with T cruzi growth-1. T. cruzi beta-gal in NIH3T3, GalScreen luminescence, 90 h. inhibition, % at 2.09 µM. actives 21% (n = 5,600);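 active = mean inhibition above about 95%, with at least 55% of replicates also reaching it, limit read from the data; inconclusive = meets just one of the two conditions; inactive = meets neither condition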;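 also: plate controls were neutral control median for no effect and positive control median for full effect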
NIH3T3 tox: kills mouse NIH/3T3 fibroblasts; shares compounds with T cruzi growth-1; NIH/3T3 viability, CellTiter-Glo ATP luminescence, 90 h; actives 14% (n = 5,600); AID 651742; cytotoxicity (signal decrease), % at 8.35 µM;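 active = mean signal decrease across replicates above about 35% based on untreated-well scatter, with enough replicates individually passing, limit read from the data; inconclusive = no rule stated though some were filed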;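 also: 0% = median of neutral control wells and 100% = median of positive control wells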
NIH3T3 tox 2: kills mouse NIH/3T3 fibroblasts | inhibition, % at 24.9 µM | AID 651744 | shares compounds with T cruzi growth-1 | actives 56% (n = 5,600) | NIH/3T3 viability, CellTiter-Glo ATP luminescence, 90 h;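 active = mean loss of cell viability signal at or above a set limit, and enough replicates individually reaching it; inconclusive = meets only the mean limit or only the replicate share; inactive = meets neither condition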;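 also: 0% = median of neutral control wells and 100% = median of positive control wells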
Active calls of the source: *; ? = inconclusive; nt = no result shown.

SMILES	T cruzi growth-1	KDM4C inh	IDH1 R132H inh	T cruzi growth-2	T cruzi growth-3	NIH3T3 tox	NIH3T3 tox 2
C[C@@H]1CN([C@H](C)CO)C(=O)c2cccc(NC(=O)Nc3ccc(C(F)(F)F)cc3)c2O[C@H]1CN(C)Cc1ccc(C(F)(F)F)cc1	62	1	-5	nt	nt	nt	nt
C[C@@H]1CN([C@H](C)CO)S(=O)(=O)c2ccc(C#Cc3ccc(F)cc3)cc2O[C@H]1CN(C)S(=O)(=O)c1cn(C)cn1	110	2	-1	nt	nt	nt	nt
CN(C)C(=O)c1ccc(-c2ccc([C@H]3[C@H]4CN(C(=O)C5CC5)CCCCN4[C@H]3CO)cc2)cc1	61	1	nt	nt	nt	nt	nt
C[C@H](CO)N1C[C@H](C)[C@H](CN(C)S(=O)(=O)c2cccc(F)c2)Oc2ncc(-c3cc4ccccc4o3)cc2C1=O	nt	-4	-1	nt	nt	nt	nt
O=S(=O)(c1cccs1)N1CCCCN2[C@H](CO)[C@H](c3ccc(C4=CCCCC4)cc3)[C@H]2C1	105*	nt	nt	107*	56	30	104*
N#C[C@@H]1[C@@H](c2ccc(C#CC3CC3)cc2)[C@H](CO)N1S(=O)(=O)c1ccccc1	96*	0	nt	?	102*	7	?
CC(C)C#Cc1ccc2c(c1)O[C@H](CN(C)C(=O)c1cccc(F)c1)[C@@H](C)CN([C@@H](C)CO)S2(=O)=O	101*	-2	0	103*	52	13	34*
C[C@@H]1CN([C@H](C)CO)C(=O)c2cc(C#CCN(C)C)cnc2O[C@@H]1CN(C)Cc1ccc(-c2ccccc2)cc1	63	0	-2	nt	nt	nt	nt
CCC(=O)N(C)C[C@H]1Oc2cc(C#CCN(C)C)ccc2S(=O)(=O)N([C@H](C)CO)C[C@@H]1C	102*	3	0	97*	91	-11	-1
Cc1cc(C)c(NC(=O)CN(C)S(=O)(=O)c2ccccc2)c(C)c1	nt	nt	1	nt	nt	nt	nt
C[C@@H]1CN([C@H](C)CO)C(=O)c2cccc(NC(=O)c3ccncc3)c2O[C@H]1CN(C)Cc1ccc(-c2ccccc2)cc1	107*	1	nt	94	85	50*	41*
COc1cc(O)c2c(=O)cc(-c3cc(OC)c(OC)c(O)c3OC)oc2c1	nt	nt	0	nt	nt	nt	nt
CO[C@@H]1CN(C)C(=O)c2cc(NC(=O)C3CC3)ccc2OC[C@@H](C)N(Cc2cccc(F)c2)C[C@@H]1C	63	2	0	nt	nt	nt	nt
O=C(Nc1ccc(F)cc1)Nc1ccc2c(c1)[C@@H]1C[C@@H](CC(=O)N3CCCCC3)O[C@H](CO)[C@@H]1O2	73	-2	0	nt	nt	nt	nt
CS(=O)(=O)N(CC(=O)Nc1cccc(Br)c1)c1cccc2ccccc12	nt	nt	0	nt	nt	nt	nt
COc1cc(S(=O)(=O)NCc2ccco2)ccc1Br	nt	nt	0	nt	nt	nt	nt
O=C(C[C@@H]1CC[C@@H]2[C@H](COC[C@H](O)CN2S(=O)(=O)c2ccc(F)cc2)O1)N[C@H]1CCN(Cc2ccccc2)C1	22	1	nt	nt	nt	nt	nt
Cc1sc(NC(=O)c2cnccn2)c(C(N)=O)c1-c1ccccc1	nt	nt	0	nt	nt	nt	nt
COc1cccc(S(=O)(=O)Nc2ccc3c(c2)[C@@H]2C[C@H](CC(=O)NCc4ccccc4F)O[C@@H](CO)[C@@H]2O3)c1	71	7	0	nt	nt	nt	nt
C[C@H](CO)N1C[C@H](C)[C@H](CN(C)Cc2ccncc2)OCCCC[C@H](C)Oc2ccc(NC(=O)Cc3ccccc3)cc2C1=O	103*	-1	6	96*	82	8	8
Cc1c(-n2c(/C=C\c3ccc([N+](=O)[O-])o3)nc3ccccc3c2=O)c(=O)n(-c2ccccc2)n1C	nt	nt	-1	nt	nt	nt	nt
CO[C@@H](CN(C)S(=O)(=O)c1cccc(Cl)c1)[C@@H](C)CN([C@H](C)CO)S(=O)(=O)c1ccc(Cl)cc1	76	-3	0	nt	nt	nt	nt
CCCNC(=O)Nc1ccc2c(c1)C(=O)N(C)[C@@H]1CC[C@@H](CC(=O)NCc3ccccc3)O[C@@H]1CO2	-3	-1	nt	nt	nt	nt	nt
Cc1ccc(S(=O)(=O)N(C)C[C@H]2Oc3ccc(NC(=O)Nc4ccc(F)cc4)cc3C(=O)N([C@H](C)CO)C[C@H]2C)cc1	54	0	-1	nt	nt	nt	nt
CCc1ccc2[nH]c(C(=O)Nc3ccccc3C(C)CC)cc2c1 (centres undefined)	nt	nt	2	nt	nt	nt	nt
SMILES	T cruzi growth-1	KDM4C inh	IDH1 R132H inh	T cruzi growth-2	T cruzi growth-3	NIH3T3 tox	NIH3T3 tox 2
Cc1cccc(-n2c(SCC(=O)Nc3ccc(C)cc3Br)nnc2-c2ccncc2)c1	nt	nt	0	nt	nt	nt	nt
O=C(CSCCO)Nc1ccc(F)cc1	nt	nt	1	nt	nt	nt	nt
CO[C@@H]1CN(C)C(=O)c2ccc(NC(=O)Nc3ccccc3F)cc2OC[C@@H](C)N(Cc2ccccc2F)C[C@H]1C	117*	0	0	106*	111*	-3	-1
COc1ccc(OC)c(C2C(C(=O)c3ccco3)C(=O)C(=O)N2Cc2cccnc2)c1 (centres undefined)	nt	nt	1	nt	nt	nt	nt
Nc1nnc(SC2c3cccc4cccc(c34)C2NS(=O)(=O)c2ccc(Cl)cc2)s1 (centres undefined)	nt	nt	2	nt	nt	nt	nt
COc1ccccc1-c1ccc([C@@H]2[C@@H](C#N)N(C(=O)c3cccc(F)c3)[C@@H]2CO)cc1	68	-2	nt	nt	nt	nt	nt
CCCN(C)C[C@@H]1Oc2cc(C#Cc3ccc(F)cc3)ccc2S(=O)(=O)N([C@H](C)CO)C[C@@H]1C	14	-1	-2	nt	nt	nt	nt
COc1ccc(S(=O)(=O)Nc2ccc3c(c2)C(=O)N([C@H](C)CO)C[C@H](C)[C@@H](CN(C)S(=O)(=O)c2ccc(Cl)cc2)OCCCC[C@H](C)O3)cc1	93	-2	0	nt	nt	nt	nt
CN(C)CC(=O)N1[C@@H](C#N)[C@H](c2ccc(C#CC3CCCCC3)cc2)[C@@H]1CO	102*	-3	nt	98*	38	20	104*
COc1ccc(S(=O)(=O)Nc2ccc3c(c2)C(=O)N([C@H](C)CO)C[C@@H](C)[C@@H](CN(C)S(=O)(=O)c2ccc(F)cc2)OCCCC[C@H](C)O3)cc1	95*	0	nt	108*	33	-7	5
CC(C)CC#Cc1ccc2c(c1)O[C@@H](CN(C)C(=O)Nc1ccccc1)[C@H](C)CN([C@H](C)CO)S2(=O)=O	121*	1	8	108*	93	23	88*
CN1c2ccc(-c3ccccc3F)cc2[C@H]2[C@H](CCN2S(=O)(=O)c2ccccc2F)[C@@H]1CO	93	0	nt	nt	nt	nt	nt
C[C@@H]1CCCCO[C@@H](CN(C)Cc2ccc3c(c2)OCO3)[C@@H](C)CN([C@@H](C)CO)C(=O)c2cc(NS(=O)(=O)c3ccc(F)cc3)ccc2O1	115*	0	nt	102*	50	25	94*
C[C@H](CO)N1C[C@H](C)[C@H](CN(C)Cc2ccc(C(=O)Nc3ccccc3N)cc2)Oc2ccc(N(C)C)cc2CC1=O	72	0	0	nt	nt	nt	nt
CCCC#Cc1cnc2c(c1)C(=O)N([C@H](C)CO)C[C@H](C)[C@@H](CN(C)Cc1cccnc1)O2	-4	64*	100*	nt	nt	nt	nt
